For 18 compounds, IC50 results are on record in ChEMBL document CHEMBL1765085, “Cytotoxic and apoptosis-inducing activities of triterpene acids from Poria cocos” (J Nat Prod, 2011).

Where only a bound is given, the exact number is not on record here.

Format in all cases: functional, cell-based
The subject of assay [1] is SK-BR-3. The assay can be described thus: Cytotoxicity in human SK-BR-3 cells assessed as cell viability after 48 hrs by MTT assay. The settings on record: SK-BR-3, 48 h. A digest of the protocol:
(§1)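 Growth conditions: RPMI 1640 for HL60, CRL1579, NIH:OVCAR-3, SK-BR-3, DU145 and PANC-1; D-MEM for A549; MEM for WI-38; all with 10% FBS and antibiotics, 37 °C, 5% CO2. Seeded at 3 × 10^3 cells/well (OVCAR-3 1 × 10^4), then treated 48 h with 10^-4 to 10^-6 M. MTT for 3 h, formazan dissolved in 0.04 M HCl/2-propanol, A570/630. IC50 (50% growth inhibition) from triplicates.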
For orientation: Tetrazolium assays rely on reduction of a dye to a coloured formazan, in cell work by metabolically active cells.

The test system of assay [2] is OVCAR-3. The assay can be described thus: Cytotoxicity in human OVCAR3 cells assessed as cell viability after 48 hrs by MTT assay. The following applies: OVCAR-3, 48 h. The method in brief: as §1
For assay [3], the system named is PANC-1. Nature of the assay: Cytotoxicity in human PANC1 cells assessed as cell viability after 48 hrs by MTT assay. The following applies: PANC-1, 48 h. A digest of the protocol: as §1
Assay [4] in a line: Cytotoxicity in human AZ-521 cells assessed as cell viability after 48 hrs by MTT assay. The settings on record: AZ-521, 48 h.
Assay [5] has as its system HL-60. Nature of the assay: Cytotoxicity in human HL60 cells assessed as cell viability after 48 hrs by MTT assay. The following applies: HL-60, 48 h. A digest of the protocol: as §1
For assay [6], the system named is DU-145. The assay can be described thus: Cytotoxicity in human DU145 cells assessed as cell viability after 48 hrs by MTT assay. The following applies: DU-145, 48 h. The method in brief: as §1
Assay [7] has as its system A549. Nature of the assay: Cytotoxicity in human A549 cells assessed as cell viability after 48 hrs by MTT assay. The settings on record: A549, 48 h. A digest of the protocol: as §1
Assay [8] can be described thus: Cytotoxicity in human CRL1579 cells assessed as cell viability after 48 hrs by MTT assay. A digest of the protocol:
as §1

For the compound `C=C(CC[C@@H](CO)[C@H]1[C@H](O)C[C@@]2(C)C3=C(CC[C@]12C)[C@@](C)(CCCO)[C@H](C(=C)C)CC3)C(C)C`, the IC50 is 51.3 µM in assay [1]; greater than 100 µM in assay [2]; greater than 100 µM in assay [3]; greater than 100 µM in assay [4]; 2.9 µM in assay [5]; greater than 100 µM in assay [6]. In addition, the values for the IC50 in assay [7] and in assay [8] were 41.2 µM and 9.9 µM, respectively.
On to `C=C(CC[C@@H](C(=O)OC)[C@H]1[C@H](O)C[C@@]2(C)C3=CC[C@H]4C(C)(C)[C@H](O)CC[C@]4(C)C3=CC[C@]12C)C(C)(C)O`, for which the half-inhibitory concentration (IC50) is 27.5 µM in assay [1]; 67.5 µM in assay [2]; 71.3 µM in assay [3]; 14.4 µM in assay [4]; 6.9 µM in assay [5]; 28.9 µM in assay [6]. For the same compound, the IC50 came out at 41.4 µM in assay [7] and 76.5 µM in assay [8].
Turning to `C=C(CC[C@@H](CO)[C@H]1[C@H](O)C[C@@]2(C)C3=CC[C@H]4C(C)(C)[C@H](O)CC[C@]4(C)C3=CC[C@]12C)C(C)(C)O`, the IC50 in assay [1] was greater than 100 µM; in assay [2], greater than 100 µM; in assay [3], greater than 100 µM; in assay [4], greater than 100 µM; in assay [5], 2.5 µM; in assay [6], greater than 100 µM. In addition, the half-inhibitory concentration (IC50) is greater than 100 µM in assay [7] and 14 µM in assay [8].
For `C=C(CC[C@@H](C(=O)OC)[C@H]1CC[C@@]2(C)C3=CC[C@H]4C(C)(C)C(=O)CC[C@]4(C)C3=CC[C@]12C)C(C)C`, the IC50 was 27.5 µM in assay [1]; greater than 100 µM in assay [2]; greater than 100 µM in assay [3]; 53.4 µM in assay [4]; 23.5 µM in assay [5]; greater than 100 µM in assay [6]. Further, the concentration for half-maximal inhibition (IC50) in assay [7] came out at 96.5 µM; in assay [8], 20.9 µM.
In the case of `C=C(CC[C@@H](CO)[C@H]1CC[C@@]2(C)C3=CC[C@H]4C(C)(C)[C@@H](O)CC[C@]4(C)C3=CC[C@]12C)C(C)C`, the IC50 was 11.7 µM in assay [1]; 6.4 µM in assay [2]; 22.6 µM in assay [3]; 12.5 µM in assay [4]; 6.7 µM in assay [5]; greater than 100 µM in assay [6]. In addition, the IC50 in assay [7] was found to be 4 µM; in assay [8], 2.8 µM.
For `C=C(CC[C@@H](C(=O)O)[C@H]1[C@H](O)C[C@@]2(C)C3=CC[C@H]4C(C)(C)[C@H](O)CC[C@]4(C)C3=CC[C@]12C)C(C)(C)O`, the IC50 in assay [1] was 62.3 µM; in assay [2] it was 9.5 µM; in assay [3], 67.4 µM; in assay [4], 51.5 µM; in assay [6] it was greater than 100 µM; in assay [7], 4 µM.
Regarding `C=C(CCC(C(=O)O)[C@H]1CC[C@@]2(C)C3=CC[C@H]4C(C)(C)C(=O)CC[C@]4(C)C3=CC[C@]12C)C(C)C` (stereo not given in full) [DEHYDROEBURICONIC ACID], the IC50 in assay [1] was 12.2 µM; in assay [2], 37.7 µM; in assay [3] it was 5.5 µM; in assay [4] it was greater than 100 µM; in assay [5] it was 29.2 µM; in assay [6], greater than 100 µM. Moreover, the IC50 in assay [7] stood at 10 µM; in assay [8] it was 89.7 µM.
Take `C=C(CC[C@@H](C(=O)OC)[C@H]1[C@H](O)C[C@@]2(C)C3=CC[C@@H](C(=C)C)[C@](C)(CCC(=O)OC)C3=CC[C@]12C)C(C)C` [DIMETHYL PORICOATE A]: the IC50 in assay [1] is 32.2 µM; in assay [2], 91.8 µM; in assay [3], greater than 100 µM; in assay [4], 32.1 µM; in assay [5], 18.2 µM; in assay [6] it was greater than 100 µM. Moreover, the IC50 in assay [7] is 79.6 µM; in assay [8], greater than 100 µM.
For `C=C(CC[C@@H](C(=O)OC)[C@H]1CC[C@@]2(C)C3=CC[C@@H](C(=C)C)[C@](C)(CCC(=O)OC)C3=CC[C@]12C)C(C)C` [DIMETHYL PORICOATE C], the IC50 in assay [1] was 23.9 µM; in assay [2] it was 23.6 µM; in assay [3], greater than 100 µM; in assay [4], 19.8 µM; in assay [5] it was 2.4 µM; in assay [6], greater than 100 µM. In addition, the half-inhibitory concentration (IC50) in assay [7] was 83.8 µM; in assay [8] it was 27.8 µM.
For the compound `C=C(C)[C@@H]1CCC2=C(CC[C@]3(C)[C@@H]([C@@H](CCC=C(C)C)C(=O)OC)[C@H](O)C[C@@]23C)[C@@]1(C)CCC(=O)OC` [DIMETHYL PORICOATE G], the half-maximal inhibitory concentration (IC50) in assay [1] was 4.3 µM; in assay [2], 26.3 µM; in assay [3] it was greater than 100 µM; in assay [4] it was 34.5 µM; in assay [5] it was 8.8 µM; in assay [6] it was greater than 100 µM. Further, the values for the half-maximal inhibitory concentration (IC50) in assay [7] and in assay [8] were 66 µM and 42.4 µM, respectively.
Regarding `C=C(CC[C@@H](C(=O)OC)[C@H]1[C@H](O)C[C@@]2(C)C3=C(CC[C@]12C)[C@@](C)(CCC(=O)OC)[C@H](C(=C)C)CC3)C(C)C` [DIMETHYL PORICOATE H], the concentration for half-maximal inhibition (IC50) in assay [1] was determined as 15.9 µM; in assay [2], 49.5 µM; in assay [3], 44.9 µM; in assay [4], 14.6 µM; in assay [5] it was 3.6 µM; in assay [6] it was 28.9 µM. Further, the IC50 came out at 13.5 µM in assay [7] and 97.6 µM in assay [8].
With `O=c1[nH]cc(F)c(=O)[nH]1` [FLUOROURACIL], the 50% inhibitory concentration (IC50) in assay [1] was greater than 100 µM; in assay [2], greater than 100 µM; in assay [3] it was 54.1 µM; in assay [4], greater than 100 µM; in assay [5] it was 9.5 µM; in assay [6] it was greater than 100 µM. The IC50 in assay [8] is greater than 100 µM.
With `C=C(CC[C@@H](C(=O)O)[C@H]1[C@H](O)C[C@@]2(C)C3=CC[C@@H](C(=C)C)[C@](C)(CCC(=O)O)C3=CC[C@]12C)C(C)C` [PORICOIC ACID A], the IC50 in assay [1], in assay [2], in assay [3], in assay [4], in assay [6] and in assay [7] was greater than 100 µM each time.
As to `C=C(CC[C@@H](C(=O)O)[C@H]1CC[C@@]2(C)C3=CC[C@@H](C(=C)C)[C@](C)(CCC(=O)O)C3=CC[C@]12C)C(C)C` [PORICOIC ACID C], the IC50 in assay [1] worked out at 23.9 µM; in assay [2], 53.1 µM; in assay [3], 68.9 µM; in assay [4] it was 45.9 µM; in assay [5], 25.9 µM; in assay [6], 14.5 µM. The IC50 in assay [7] was 27 µM; in assay [8], greater than 100 µM.
On to `C=C(C)[C@@H]1CCC2=C(CC[C@]3(C)[C@@H]([C@@H](CCC=C(C)C)C(=O)O)[C@H](O)C[C@@]23C)[C@@]1(C)CCC(=O)O` [PORICOIC ACID G], for which the IC50 in assay [1], in assay [2], in assay [3], in assay [4], in assay [6] and in assay [7] was greater than 100 µM throughout.
Consider `C=C(CC[C@@H](C(=O)O)[C@H]1[C@H](O)C[C@@]2(C)C3=C(CC[C@]12C)[C@@](C)(CCC(=O)O)[C@H](C(=C)C)CC3)C(C)C` [PORICOIC ACID H], for which the half-inhibitory concentration (IC50) in assay [1], in assay [2], in assay [3], in assay [4], in assay [6] and in assay [7] was greater than 100 µM throughout.
In the case of `C=C(CC[C@@H](CO)[C@H]1CC[C@@]2(C)C3=CC[C@@H](C(=C)C)[C@](C)(CCCO)C3=CC[C@]12C)C(C)C` [PORICOTRIOL C], the IC50 was determined as 11 µM in assay [1]; 70.3 µM in assay [2]; 91.3 µM in assay [3]; 13.3 µM in assay [4]; 12.3 µM in assay [5]; 20.3 µM in assay [6]. For the same compound, the 50% inhibitory concentration (IC50) in assay [7] worked out at 80 µM; in assay [8], 76.4 µM.
Turning to `C=C(C)[C@@H]1CCC2=C(CC[C@]3(C)[C@@H]([C@H](CO)CCC=C(C)C)[C@H](O)C[C@@]23C)[C@@]1(C)CCCO` [PORICOTRIOL G], the IC50 in assay [1] is 13 µM; in assay [2] it was 43.5 µM; in assay [3], 17.9 µM; in assay [4], 13.4 µM; in assay [5], 7.5 µM; in assay [6], greater than 100 µM. Further, the IC50 amounted to 11 µM in assay [7] and 11.6 µM in assay [8].

For orientation: IC50 means the concentration that gives 50% inhibition.
